Key:
Felis catus [1] = species: Felis catus; assay: Compound was tested for inhibition of HCO3- dependent swelling of cat cerebrocortical slices at concentration of (10e-13) M; format: functional
In short: (§1)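 Cerebrocortical slices were weighed and incubated in Warburg flasks at 22 °C in medium of KCl 27, NaCl 100, glucose 10 and KH2PO4 1.2 mmol/L (27 mM K+ HEPES). HCO3- (5 mM) was added from the side arm for the final 40 min, and the compound was present throughout the 60 min. Swelling = (final − initial wet weight)/initial wet weight × 100. Two-tailed t-test versus 27 K + HCO3-.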

Felis catus [2] = species: Felis catus; assay: Compound was tested for inhibition of HCO3- dependent swelling of cat cerebrocortical slices at concentration of (10e-8) M; format: functional; in short: as §1
Felis catus [3] = species: Felis catus; assay: Compound was tested for inhibition of K+ ion uptake in cat cerebrocortical slices at concentration of (10e-8) M; format: functional
In short: (§2)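 Slices were incubated 60 min at 22 °C in 27 mM K+ medium with 5 mM HCO3- added for the last 40 min, with the compound present throughout. Slices were then filtered off, reweighed and homogenized (10% w/v) in 1 N perchloric acid. The supernatant was assayed for electrolytes, expressed as µmol/g initial wet weight. Two-tailed t-test versus 27 K + HCO3-.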

Felis catus [4] = species: Felis catus; assay: Compound was tested for inhibition of K+ ion uptake in cat cerebrocortical slices at concentration of (10e-9) M; format: functional; in short: as §2
Felis catus [5] = species: Felis catus; assay: Compound was tested for inhibition of chloride ion uptake in cat cerebrocortical slices at concentration of (10e-12) M; format: functional; in short: as §2
Felis catus [6] = species: Felis catus; assay: Compound was tested for inhibition of chloride ion uptake in cat cerebrocortical slices at concentration of (10e-13) M; format: functional; in short: as §2
Felis catus [7] = species: Felis catus; assay: Compound was tested for inhibition of chloride ion uptake in cat cerebrocortical slices at concentration of (10e-7) M; format: functional; in short: as §2
Felis catus [8] = species: Felis catus; assay: Compound was tested for inhibition of chloride ion uptake in cat cerebrocortical slices at concentration of (10e-8) M; format: functional; in short: as §2
Felis catus [9] = species: Felis catus; assay: Compound was tested for inhibition of chloride ion uptake in cat cerebrocortical slices at concentration of (10e-9) M; format: functional; in short: as §2
Felis catus [10] = species: Felis catus; assay: Compound was tested for inhibition of sodium ion uptake in cat cerebrocortical slices at concentration of (10e-10) M; format: functional
Felis catus [11] = species: Felis catus; assay: Compound was tested for inhibition of sodium ion uptake in cat cerebrocortical slices at concentration of (10e-7) M; format: functional
Felis catus [12] = species: Felis catus; assay: Compound was tested for inhibition of sodium ion uptake in cat cerebrocortical slices at concentration of (10e-8) M; format: functional
Felis catus [13] = species: Felis catus; assay: Compound was tested for inhibition of sodium ion uptake in cat cerebrocortical slices at concentration of (10e-9 )M; format: functional
Felis catus [14] = species: Felis catus; assay: Compound was tested for inhibition of sodium ion uptake in cat cerebrocortical slices at concentration of (10e-11) M; format: functional
Felis catus [15] = species: Felis catus; assay: Compound was tested for inhibition of K+ ion uptake in cat cerebrocortical slices at concentration of (10e-13) M; format: functional; in short: as §2
Felis catus [16] = species: Felis catus; assay: Compound was tested for inhibition of K+ ion uptake in cat cerebrocortical slices at concentration of (10e-10) M; format: functional; in short: as §2
Felis catus [17] = species: Felis catus; assay: Compound was tested for inhibition of K+ ion uptake in cat cerebrocortical slices at concentration of (10e-11) M; format: functional; in short: as §2
Cavia porcellus [18] = species: Cavia porcellus; assay: Compound was tested for inhibition of potassium ion uptake in guinea pig cerebrocortical slices at concentration of (10e-7) M; format: functional; in short: as §2
Cavia porcellus [19] = species: Cavia porcellus; assay: Compound was tested for inhibition of sodium ion uptake in guinea pig cerebrocortical slices at concentration of (10e-10) M; format: functional
Cavia porcellus [20] = species: Cavia porcellus; assay: Compound was tested for inhibition of sodium ion uptake in guinea pig cerebrocortical slices at concentration of (10e-6) M; format: functional
Cavia porcellus [21] = species: Cavia porcellus; assay: Compound was tested for inhibition of sodium ion uptake in guinea pig cerebrocortical slices at concentration of (10e-7) M; format: functional
Cavia porcellus [22] = species: Cavia porcellus; assay: Compound was tested for inhibition of sodium ion uptake in guinea pig cerebrocortical slices at concentration of (10e-9) M; format: functional
Cavia porcellus [23] = species: Cavia porcellus; assay: Compound was tested for inhibition of HCO3- dependent swelling of guinea pig cerebrocortical slices at concentration of (10e-10) M; format: functional; in short: as §1
Cavia porcellus [24] = species: Cavia porcellus; assay: Compound was tested for inhibition of HCO3- dependent swelling of guinea pig cerebrocortical slices at concentration of (10e-11) M; format: functional; in short: as §1
Cavia porcellus [25] = species: Cavia porcellus; assay: Compound was tested for inhibition of HCO3- dependent swelling of guinea pig cerebrocortical slices at concentration of (10e-7) M; format: functional; in short: as §1
Cavia porcellus [26] = species: Cavia porcellus; assay: Compound was tested for inhibition of HCO3- dependent swelling of guinea pig cerebrocortical slices at concentration of (10e-9) M; format: functional; in short: as §1
Cavia porcellus [27] = species: Cavia porcellus; assay: Compound was tested for inhibition of chloride ion uptake in guinea pig cerebrocortical slices at concentration of (10e-9) M; format: functional; in short: as §2
Cavia porcellus [28] = species: Cavia porcellus; assay: Compound was tested for inhibition of potassium ion uptake in guinea pig cerebrocortical slices at concentration of (10e-10) M; format: functional; in short: as §2
Cavia porcellus [29] = species: Cavia porcellus; assay: Compound was tested for inhibition of potassium ion uptake in guinea pig cerebrocortical slices at concentration of (10e-12) M; format: functional; in short: as §2
Cavia porcellus [30] = species: Cavia porcellus; assay: Compound was tested for inhibition of potassium ion uptake in guinea pig cerebrocortical slices at concentration of (10e-6) M; format: functional; in short: as §2
Cavia porcellus [31] = species: Cavia porcellus; assay: Compound was tested for inhibition of chloride ion uptake in guinea pig cerebrocortical slices at concentration of (10e-11) M; format: functional; in short: as §2
Cavia porcellus [32] = species: Cavia porcellus; assay: Compound was tested for inhibition of chloride ion uptake in guinea pig cerebrocortical slices at concentration of (10e-12) M; format: functional; in short: as §2
Cavia porcellus [33] = species: Cavia porcellus; assay: Compound was tested for inhibition of chloride ion uptake in guinea pig cerebrocortical slices at concentration of (10e-7) M; format: functional; in short: as §2
Rattus norvegicus [34] = species: Rattus norvegicus; assay: Compound was tested for inhibition of chloride ion uptake in rat cerebrocortical slices at concentration of (10e-3) M; format: functional; in short: as §2
Rattus norvegicus [35] = species: Rattus norvegicus; assay: Compound was tested for inhibition of chloride ion uptake in rat cerebrocortical slices at concentration of (10e-6) M; format: functional; in short: as §2
Rattus norvegicus [36] = species: Rattus norvegicus; assay: Compound was tested for inhibition of potassium ion uptake in rat cerebrocortical slices at concentration of (10e-3) M; format: functional
Rattus norvegicus [37] = species: Rattus norvegicus; assay: Compound was tested for inhibition of potassium ion uptake in rat cerebrocortical slices at concentration of (10e-4) M; format: functional
Rattus norvegicus [38] = species: Rattus norvegicus; assay: Compound was tested for inhibition of potassium ion uptake in rat cerebrocortical slices at concentration of (10e-6) M; format: functional
Rattus norvegicus [39] = species: Rattus norvegicus; assay: Compound was tested for inhibition of potassium ion uptake in rat cerebrocortical slices at concentration of (10e-8) M; format: functional
Rattus norvegicus [40] = species: Rattus norvegicus; assay: Compound was tested for inhibition of sodium ion uptake in rat cerebrocortical slices at concentration of (10e-6) M; format: functional
Rattus norvegicus [41] = species: Rattus norvegicus; assay: Compound was tested for inhibition of sodium ion uptake in rat cerebrocortical slices at concentration of (10e-8) M; format: functional
Rattus norvegicus [42] = species: Rattus norvegicus; assay: Compound was tested for inhibition of HCO3- dependent swelling of rat cerebrocortical slices at concentration of (10e-3) M; format: functional; in short: as §1
Rattus norvegicus [43] = species: Rattus norvegicus; assay: Compound was tested for inhibition of HCO3- dependent swelling of rat cerebrocortical slices at concentration of (10e-4) M; format: functional; in short: as §1
Cavia porcellus [44] = species: Cavia porcellus; assay: Compound was tested for inhibition of HCO3- dependent swelling of guinea pig cerebrocortical slices at concentration of (10e-12) M; format: functional; in short: as §1
Felis catus [45] = assay: In vivo activity in the acceleration-deceleration head injury assay at dose of 5 mg/kg; 1/19
Felis catus [46] = assay: In vivo activity in the acceleration-deceleration head injury assay at dose of 10 mg/kg; 6/16

**Q.** For `CCCC12CCC(=O)C=C1c1c(cc(OCC(=O)O)c(Cl)c1Cl)C2` (single isomer, unassigned; (+)), which Swelling (Felis catus [1]) is on record?
**A.** 27.3%

**Q.** And the Swelling (Felis catus [2])?
**A.** 18.6%

**Q.** And the Activity (Felis catus [3])?
**A.** 83.8

**Q.** What about the Activity (Felis catus [4]) of the same molecule?
**A.** 86

**Q.** And the Activity (Felis catus [5])?
**A.** 90.5

**Q.** What about the Activity (Felis catus [6]) of the same molecule?
**A.** 98.5

**Q.** And the Activity (Felis catus [7])?
**A.** 86.9

**Q.** And the Activity (Felis catus [8])?
**A.** 89.1

**Q.** What about the Activity (Felis catus [9]) of the same molecule?
**A.** 89.3

**Q.** What about the Activity (Felis catus [10]) of the same molecule?
**A.** 86.9

**Q.** What about the Activity (Felis catus [11]) of the same molecule?
**A.** 86

**Q.** What about the Activity (Felis catus [12]) of the same molecule?
**A.** 87.2

**Q.** What about the Activity (Felis catus [13]) of the same molecule?
**A.** 85.6

**Q.** And the Activity (Felis catus [14])?
**A.** 86.4

**Q.** And the Activity (Felis catus [15])?
**A.** 87.6

**Q.** And the Activity (Felis catus [16])?
**A.** 86.9

**Q.** What about the Activity (Felis catus [17]) of the same molecule?
**A.** 88.8

**Q.** What about the Activity (Cavia porcellus [18]) of the same molecule?
**A.** 88.1

**Q.** And the Activity (Cavia porcellus [19])?
**A.** 108.3

**Q.** And the Activity (Cavia porcellus [20])?
**A.** 115

**Q.** And the Activity (Cavia porcellus [21])?
**A.** 125.4

**Q.** And the Activity (Cavia porcellus [22])?
**A.** 110

**Q.** And the Swelling (Cavia porcellus [23])?
**A.** 26.8%

**Q.** What about the Swelling (Cavia porcellus [24]) of the same molecule?
**A.** 27.6%

**Q.** And the Swelling (Cavia porcellus [25])?
**A.** 26.4%

**Q.** What about the Swelling (Cavia porcellus [26]) of the same molecule?
**A.** 26.2%

**Q.** And the Activity (Cavia porcellus [27])?
**A.** 105.2

**Q.** What about the Activity (Cavia porcellus [28]) of the same molecule?
**A.** 101.3

**Q.** And the Activity (Cavia porcellus [29])?
**A.** 87.7

**Q.** What about the Activity (Cavia porcellus [30]) of the same molecule?
**A.** 95

**Q.** What about the Activity (Cavia porcellus [31]) of the same molecule?
**A.** 94.8

**Q.** And the Activity (Cavia porcellus [32])?
**A.** 100.5

**Q.** And the Activity (Cavia porcellus [33])?
**A.** 115.4

**Q.** And the Activity (Rattus norvegicus [34])?
**A.** 106.3

**Q.** What about the Activity (Rattus norvegicus [35]) of the same molecule?
**A.** 101.5

**Q.** What about the Activity (Rattus norvegicus [36]) of the same molecule?
**A.** 60.2

**Q.** What about the Activity (Rattus norvegicus [37]) of the same molecule?
**A.** 73.7

**Q.** And the Activity (Rattus norvegicus [38])?
**A.** 71.9

**Q.** What about the Activity (Rattus norvegicus [39]) of the same molecule?
**A.** 75.4

**Q.** What about the Activity (Rattus norvegicus [40]) of the same molecule?
**A.** 127

**Q.** What about the Activity (Rattus norvegicus [41]) of the same molecule?
**A.** 118.9

**Q.** What about the Swelling (Rattus norvegicus [42]) of the same molecule?
**A.** 19.1%

**Q.** What about the Swelling (Rattus norvegicus [43]) of the same molecule?
**A.** 22.8%

**Q.** And the Swelling (Cavia porcellus [44])?
**A.** 30.9%

**Q.** And the Deaths (Felis catus [45])?
**A.** 1

**Q.** What about the Deaths (Felis catus [46]) of the same molecule?
**A.** 6

Reference: ChEMBL document CHEMBL1123488, “Agents for the treatment of brain edema. 2. [(2,3,9,9a-Tetrahydro-3-oxo-9a-substituted-1H-fluoren-7-yl)oxy]+ ++alkanoi c acids and some of their analogues” (J Med Chem, 1986)
